High-throughput results (PubChem)
PPC-1+TRAIL kill – compounds killing PPC-1 cancer cells with TRAIL present (potentiator screen, no TRAIL-free arm) | cell killing (% activity), % at 4 µM or 5 µM | 220,000 compounds, 0.41% hits | AID 1443 | PPC-1 cells + TRAIL, ATPLite viability luminescence;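 active means cell killing above 50% in the first pass at 4 µM, then a duplicate retest at 5 µM averaging 50% or more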
TRAIL sens C8 – sensitizes caspase-8 expressing cells to TRAIL; NB7+C8 cells + TRAIL, ATPlite viability luminescence; inhibition (viability loss, TRAIL sensitization), % at 10 µM; 360,000 compounds, 1% hits;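 active means compounds causing at least 50% loss of cell viability in the single-dose screen, relative to plate controls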
FLuc inh counter – Photinus pyralis luciferase inhibition counter-screen. inhibition, % at 10 µM. ATPLite firefly luciferase biochemical luminescence, 10 min. 200,000 compounds, 1.5% hits. P08659;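 active means inhibition above about 50% when tested at 10 µM, limit read from the data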
Target sequence (P08659 whole entry, looked up): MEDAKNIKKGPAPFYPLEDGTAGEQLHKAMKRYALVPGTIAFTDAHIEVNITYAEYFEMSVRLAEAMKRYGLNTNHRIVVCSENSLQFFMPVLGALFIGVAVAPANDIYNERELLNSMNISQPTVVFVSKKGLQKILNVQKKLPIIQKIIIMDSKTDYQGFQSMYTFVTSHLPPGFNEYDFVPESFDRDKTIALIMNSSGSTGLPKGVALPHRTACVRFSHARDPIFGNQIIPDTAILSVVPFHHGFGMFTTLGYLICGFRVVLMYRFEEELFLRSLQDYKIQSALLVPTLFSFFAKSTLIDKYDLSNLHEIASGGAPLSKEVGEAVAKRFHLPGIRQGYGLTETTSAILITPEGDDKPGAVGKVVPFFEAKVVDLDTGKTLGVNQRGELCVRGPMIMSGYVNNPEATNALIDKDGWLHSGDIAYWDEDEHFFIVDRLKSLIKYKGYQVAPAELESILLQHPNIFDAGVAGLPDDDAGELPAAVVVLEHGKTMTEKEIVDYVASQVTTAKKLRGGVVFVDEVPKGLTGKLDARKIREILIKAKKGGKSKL
FLuc stim CS – affects firefly luciferase, flagging false hits in luciferase stimulation screens; activation factor at 10 µM; AID 1027; P08659; ATPlite luciferase biochemical, luminescence, 10 min; 0 = ATP-free wells, 1 = DMSO control; 200,000 tested, under 10 active;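 active means luciferase activation factor, scaled between plate controls, of at least 2 with compound at 10 µM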
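Assay system: Luciferase/luciferin reagent mix; Medium: PBS as buffer for the ATP substrate; Dosing: test compounds dosed from 2 mM stocks in 100% DMSO; Times: 10 min, room temperature; Signal: luminescence from luciferase reaction; Read-out: luciferase activation; Controls: No-ATP low control, compound-free enzyme-plus-ATP high control.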
PPC-1 tox – kills PPC-1 cells | PPC-1 viability, ATPlite luminescence, overnight | 1,200 compounds, 50% hits | AID 1447 | cytotoxicity, % at 5 µM | shares compounds with PPC-1+TRAIL kill;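 active means reconfirmed compounds whose average cytotoxicity reaches 50% or more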
Numbers stand for hits; 0 = inactive; - = no result shown. An excerpt weighted towards active compounds, which were near 1.6% of everything screened.

SMILES	PPC-1+TRAIL kill	TRAIL sens C8	FLuc inh counter	FLuc stim CS	PPC-1 tox
CC(=O)c1ccc(N=Nc2ccc(N)cc2)cc1	54	83	-	-	55
COc1ccc(NC(=O)CCC(=O)c2ccc(Cl)cc2)cn1	-	0	-	-	-
O=C(Nc1ccc2c(c1)OCO2)N1CCN(Cc2ccco2)CC1	76	73	92	0	74
O=C(COc1ccc(CO)cc1Cl)Nc1ccc(F)cc1	0	54	72	0	0
C#CC(=O)N(c1ccc(OC)cc1OC)C(C(=O)NC1CCCC1)c1cccs1 (configuration not stated)	97	93	0	0	96
COc1ccc(-c2nc3ccccn3c2NCc2ccc3c(c2)OCO3)cc1	0	0	0	0	-
COc1ccc(N(C)C(=O)C2CCCN2S(=O)(=O)c2cccc3nsnc23)cc1 (configuration not stated)	-	0	-	-	-
CCOC(=O)c1cnc2c(-c3ccccc3)cnn2c1N	53	66	75	0	55
COc1ccc(C(=O)O/N=C(\N)c2ccc(OC)c(OC)c2)c(OC)c1	-	0	-	-	-
COc1ccc(/C=N\n2nnc3ccccc32)cc1	0	55	69	0	0
CCOC(=O)c1cnc2c(N=Nc3ccccc3)c(N)nn2c1N	58	69	70	0	59
NC(c1ccncc1)c1ccc(Cl)cc1 (configuration not stated)	-	0	-	-	-
COC1=C(Br)C(=O)c2nc(C)ccc2C1=O	-	0	-	-	-
COc1ccc(C2NCCc3c2[nH]c2ccccc32)cc1CN1CCc2cc(OC)c(OC)cc2C1C (configuration not stated)	0	0	-	-	0
CCN1C(=O)C2(C(C#N)=C(N)Oc3cc(C)oc(=O)c32)c2ccccc21 (configuration not stated)	0	0	0	0	0
O=C(N/C(=C/c1ccc(Br)cc1)C(=O)N1CCCCC1)c1ccccc1F	-	0	-	-	-
Clc1ccc2nc(-c3ccc4c(c3)OCO4)cn2c1	80	79	93	0	74
Cc1ccc2oc(/N=C(\N)NC(=O)C(C)(C)C)nc2c1	83	86	-	-	83
CCN(CC)CCCNC1=C(Cl)C(=O)c2ccccc2C1=O	0	94	0	0	0
COc1ccccc1-[n+]1c(C)cc(/C=C2\Sc3ccccc3N2C)cc1C	82	84	-	-	82
Cc1ccc(C(=O)Nc2nc(=O)n(C)s2)cc1	0	53	81	0	0
CS(=O)(=O)Nc1ccccc1-c1ccc2nccn2c1	-	0	-	-	-
C=CCc1c(C)nc(-c2ccccc2)nc1N/N=C/c1ccccc1	0	0	0	0	-
C/C(=N\Nc1cccc2cccnc12)c1ccc[nH]1	0	0	86	0	0
COc1ccc(-c2nsc(C(=O)N(c3ccc(F)cc3)C(C(=O)NC3CCCC3)c3ccc(OC)cc3)c2N)cc1 (configuration not stated)	0	0	0	0	0
SMILES	PPC-1+TRAIL kill	TRAIL sens C8	FLuc inh counter	FLuc stim CS	PPC-1 tox
Nc1ccc(-c2nc3ccc(N)cc3o2)cc1	0	68	87	0	0
Cc1ccc(C(=O)NCCNC(=O)c2ccccn2)cc1	-	0	-	-	-
COc1ccccc1/C=N/Nc1nncc2ccccc12	0	0	0	0	-
COc1cc2c(cc1OC)CN(C(=O)/C=C/c1cccs1)CC2	0	0	-	-	-
Cc1ccc(C(=O)Nc2nccs2)cc1	0	0	83	0	0
CCCCNC(=O)CCC(=O)Nc1ccc2nc(N3CCC(C)CC3)cc(C)c2c1	0	0	0	0	0
Cc1ccc(-c2nc(N/N=C/c3cccnc3)c3ccccc3n2)cc1	91	91	97	0	85
Cc1cc(Nc2ccc(C)c(C)c2)c2ccccc2n1	-	0	-	-	-
CCn1c(/C=C/c2ccccc2)nc2ccccc21	66	72	87	0	68
COc1cccc(C(=O)Nc2cc(C(=O)NCc3ccc(C)cc3)ccc2N2CCC3(CC2)CC(c2cccc(Br)c2)=NO3)c1	-	0	-	-	-
Cc1nnc2ccc(-c3ccc(NC(=O)c4ccco4)cc3)nn12	0	0	0	0	-
CC(=O)c1ccc(N=Nc2c(C)[nH][nH]c2=O)cc1	-	0	-	-	-
c1cc2c(cc1C1=NNC(=NC3CC3)SC1)OCCO2	89	92	96	0	88
Cn1cnnc1SCCn1c(N2CCCCC2)nc2c1c(=O)[nH]c(=O)n2C	0	0	0	0	0
O=C(Nc1ccccc1NS(=O)(=O)c1ccc(F)cc1)C1CCC1	0	0	0	0	0
CC1=C(C(=O)N(C(C)C)C(C)C)CC(CC(=O)NCCc2ccccn2)C(=O)N1Cc1ccc(F)cc1 (configuration not stated)	-	0	-	-	-
Cc1ccc(OCCSc2nc(NC(C)C)nc(NC(C)C)n2)cc1	0	0	0	0	-
CN(C(=O)COC(=O)c1ccc(F)c(S(=O)(=O)N2CCOCC2)c1)C1CCS(=O)(=O)C1 (configuration not stated)	-	0	-	-	-
CCOc1ccc(-c2cccc(NC(=O)COc3ccc(Cl)cc3)c2)nn1	-	0	-	-	-
COc1ccc(/C=C/c2nc3ccccc3n2C)cc1	93	88	97	0	92
Cc1ccc(NC(=O)C(C)OC(=O)COc2cccc(C(F)(F)F)c2)cc1 (configuration not stated)	-	0	-	-	-
COc1cccc(N2CCN(c3ncnc4c3[nH]c3ccc(F)cc34)CC2C)c1 (configuration not stated)	63	95	0	0	63
Cc1ccc(-c2nn(-c3ccccc3)cc2/C=N/NC(=O)c2ccncc2)o1	0	0	0	0	0
CCC(=O)Nc1cccc(-c2ccc(N3CCN(C)CC3)nn2)c1	-	0	-	-	-
Cc1ccc2nc(-c3ccc4c(c3)OCCO4)cn2c1	93	92	-	-	92
SMILES	PPC-1+TRAIL kill	TRAIL sens C8	FLuc inh counter	FLuc stim CS	PPC-1 tox
O=C(Nc1nccs1)c1cc2c(s1)CCCCC2	84	90	94	0	78
NNC(=O)c1cc2c(s1)CCCCCC2	0	0	0	0	0
O=C(N/N=C/c1ccccc1F)c1cc2c(ccc3ccccc32)o1	-	0	-	-	-
O=[N+]([O-])c1cc(F)cc(F)c1Nc1cc(F)cc(F)c1	-	0	-	-	-
O=C(Nc1ccc(-c2nc3cc(Cl)ccc3o2)cc1)C1CCCO1 (configuration not stated)	0	0	0	0	-
O=C(Nc1ccc2c(c1)nc1n2CCSC1)c1ccco1	60	72	87	0	58
O=C(CN1C(=O)/C(=C/c2ccc(Cl)cc2)SC1=S)NC1C=CS(=O)(=O)C1 (configuration not stated)	-	0	-	-	-
COc1ccc(N(CC(=O)NC2CCCC2)C(=O)CCC(=O)Nc2nc(C)cs2)cc1OC	-	0	-	-	-
COc1cc(C(=O)N=c2sc3ccccc3n2C)cc(OC)c1OC	0	0	0	0	-
CC(=O)OC[C@@H]1CN(Cc2ccccc2)C[C@H](n2cnc3c(NCC(C)C)ncnc32)O1	-	0	-	-	-
CCCCN(C)S(=O)(=O)c1c(C)[nH]c(=O)[nH]c1=O	0	0	0	0	0
C#CC(=O)N(c1cc(OC)ccc1OC)C(C(=O)NC1CCCC1)c1cccs1 (configuration not stated)	98	91	0	0	98
Oc1c(Br)cc(Br)cc1C=Nc1ccc2c(c1)OCCO2	0	0	0	0	-
